# Screening results deposited in PubChem by Broad Institute.
# Xi reactivation – activators of X-chromosome reactivation in mouse fibroblasts; XiGFP mouse fibroblasts, % GFP-positive cells imaging, 3 d; cells co-treated with 5-aza-dC sensitizer; scaled so ellipticine positive control = 100%; hit rate 0.055% among 360,000; AID 743238; activation, % at 7.58 µM;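 active = mean normalized replicate activation at least 10% and every replicate at or above 10%; inconclusive = only one of the two criteria met; inactive = mean below 10% and not all replicates reach 10%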;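 also: 0% = median of on-plate neutral control wells and 100% = ellipticine 6 µM median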
#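 System: 68-5-11 XiGFP fibroblast line | Buffer or medium: DMEM containing 5-aza-dC | Compound: Single point | Times: Compounds 3 days, fix/stain 15 min at room temperature | Benchmarks: Positive control ellipticine, 6 µM final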
# NSD2 HMT inh – blocks human histone methyltransferase NSD2 | O96028 | NSD2 peptide methylation, AlphaScreen, 120 min | inhibition, % at 12.5 µM | hit rate 0.54% among 310,000; in the data active = inhibition above about 50%
# Casp6 inh – blocks human caspase-6 cleavage activity; inhibition, % at 12.5 µM; purified caspase-6, Z-VEID-R110 cleavage fluorescence; P55212; hit rate 0.53% among 350,000;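 active = mean inhibition across replicates at least about 35%, with every replicate also reaching that limit, limit read from the data; inconclusive = only one of the two criteria met; inactive = neither criterion met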;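 also: 0% = median of neutral control wells and 100% = no fluorescence left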
# Target sequence (P55212 24-179 limits assumed): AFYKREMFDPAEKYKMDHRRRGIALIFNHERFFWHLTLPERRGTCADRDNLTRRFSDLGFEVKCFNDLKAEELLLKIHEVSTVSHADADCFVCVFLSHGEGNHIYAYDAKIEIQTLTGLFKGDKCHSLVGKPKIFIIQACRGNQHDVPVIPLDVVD
# Target sequence (P55212 194-293 limits assumed): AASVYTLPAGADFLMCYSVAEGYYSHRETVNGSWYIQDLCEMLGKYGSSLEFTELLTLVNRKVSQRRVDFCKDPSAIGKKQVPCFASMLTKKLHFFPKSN
# Wnt bcat act – activates Wnt/beta-catenin signaling in a reporter cell assay; activator, plate reader; activation, % at 9.35 µM; hit rate 1.2% among 300,000; AID 743398; in the data active = activation above about 30%, passing the limit was not always enough; inconclusive = no clear call, values can overlap the other calls;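 also: 0% = neutral control wells and 100% = positive control wells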
# esBAF inh – blocks esBAF chromatin remodeling in mouse ES cells; hit rate 2% among 350,000; Bmi1-luciferase knock-in reporter, 24 h; 100% = twice the neutral-well signal; reporter increase, % at 12.5 µM; in the data active = activation above about 40%; inconclusive = no clear call, values can overlap the other calls;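 also: 0% = median of the plate's neutral control wells and 100% = double that signal; a rise in the Bmi1 reporter signal indicates esBAF inhibition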
# MITF TRPM1 HTS – MITF TRPM1 promoter activation in melanoma cells | hit rate 0.75% among 300,000 | activation, % at 12.5 µM | SK-MEL-5 TRPM1-promoter luciferase, 24 h; % of positive control, neutral wells = 0;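 active = mean activation of at least 80% with every replicate also reaching 80%; inconclusive = mean reaches 80% but some replicate falls short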;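 also: 0% = neutral control wells and 100% = parthenolide positive control wells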
# Numbers without * were called inactive; ? = inconclusive; / = no result shown; ! = not confirmed by another sample. This is a sample that favours compounds with a hit; in the whole collection about 3% have one here.
SMILES,Xi reactivation,NSD2 HMT inh,Casp6 inh,Wnt bcat act,esBAF inh,MITF TRPM1 HTS
Cc1ccccc1CNC(=O)Nc1ccc(Cl)cc1,0.0,0.0,1.0,10.2,60.9*,63.1
Cc1cccc(NC(=O)c2ccoc2C)n1,/,-0.7,/,/,45.4*,33.3
OC1CCC(Nc2ccn3nc(-c4cccc(Cl)c4)cc3n2)CC1 (stereo not drawn),0.5,-0.5,4.6,1.3,?,/
CN1C[C@@H]2[C@H](c3ccccc31)[C@H](CO)N2Cc1ccccc1F,0.1,/,-2.8,/,3.1,/
CCOC(=O)c1nn(-c2ccc(OC)cc2)c(=O)c2c(N)scc12,/,12.5,44.5*,-1.2,-0.8,3.9
C[C@H]1CN(C)C(=O)c2cc(N)ccc2O[C@H]1CN(C)S(C)(=O)=O,0.1,/,/,/,/,/
C[C@@H]1CN([C@@H](C)CO)C(=O)c2cc(C3=CCCC3)cnc2O[C@H]1CN(C)Cc1cccnc1,0.3,/,4.3,/,-9.6,/
CCC(=O)N1C[C@H](C)[C@@H](OC)CN(C)C(=O)c2ccc(NC(=O)Nc3ccc(Cl)cc3)cc2OC[C@H]1C,0.1,/,/,/,10.6,/
CO[C@@H]1CN(C)C(=O)c2ccc(NC(=O)C3CCOCC3)cc2OC[C@@H](C)N(CC2CC2)C[C@@H]1C,0.3,/,-5.2,/,2.2,/
CN1C(=O)c2cc(NC(=O)c3cc(F)cc(F)c3)ccc2OC[C@H]2O[C@@H](CC(=O)O)CC[C@@H]21,0.0,/,26.6,/,7.5,/
Cc1ccc(N=C2NC(=O)/C(=C\c3ccco3)S2)cc1,-0.1,3.7,/,10.7,?,44.9
S=C(NCc1ccccc1)Nc1ccc2ccccc2c1,0.1,-1.6,0.9,21.5,80.5*,59.8
C[C@@H]1CCCCO[C@H](CN(C)C(=O)C2CCCCC2)[C@@H](C)CN([C@@H](C)CO)C(=O)c2cc(NC(=O)CCCN(C)C)ccc2O1,-0.1,/,/,/,-3.3,/
CN(C)C=NC(=O)c1cc(C(=O)c2ccc(C(C)(C)C)cc2)c[nH]1,0.3,0.7,-0.7,14.6,/,86.1*
O=C(OCC(=O)N1N=C(c2ccc(Cl)cc2)CC1c1ccco1)c1cncc(Br)c1 (stereo not drawn),0.0,0.5,41.3*,3.4,7.8,6.7
COCC(=O)N1C[C@@H](C)[C@@H](OC)CN(C)C(=O)c2cc(NC(=O)c3ccc(OC)cc3)ccc2OC[C@@H]1C,0.0,/,-1.5,/,-0.6,/
COc1ccc2c3c(n(C)c2c1)[C@@H](CO)N(C(=O)NC(C)C)CC31CN(Cc2nccs2)C1,0.3,/,-0.8,/,/,/
COc1ccc(NC(=O)c2ccccc2O)c(OC)c1,/,-1.9,0.7,18.8,52.7*,57.5
c1ccc(OCCNc2ccn3nc(-c4ccccc4)cc3n2)cc1,-0.1,-3.4,0.7,16.5,53.4*,/
O=C(NC(=S)Nc1ccccn1)c1ccco1,-0.1,3.2,/,26.9,/,50.4
CCCCC(=O)/C=C/n1c(=S)oc2ccccc21,2.3,3.4,-1.3,2.7,64.9*,-8.2
FC(F)(F)CN1C[C@@H]2C(c3ccccc3)[C@H](C1)N2CC(F)(F)F (stereo partly drawn),0.4,/,/,/,/,/
CC=Cc1ccc2n(c1=O)C[C@@H]1[C@@H](CO)[C@H](C(=O)NCCc3cn(C)cn3)N(C(=O)C3CCC3)[C@H]21 (mixture of isomers),-0.1,/,-4.1,/,-1.9,/
COc1ccc(-n2cc3ccc([N+](=O)[O-])cc3n2)cc1,0.1,-0.5,-2.1,41.3*,/,23.2
O=C(C[C@H]1C[C@@H]2c3cc(NC(=O)c4cccnc4)ccc3O[C@@H]2[C@@H](CO)O1)NC1CCCC1,0.2,/,0.0,/,/,/
SMILES,Xi reactivation,NSD2 HMT inh,Casp6 inh,Wnt bcat act,esBAF inh,MITF TRPM1 HTS
O=C(Nc1nnc(C23CC4CC(CC(C4)C2)C3)s1)c1ccco1,/,-3.5,/,41.2*!,31.2,77.9
Nc1c(C(=O)Nc2ccccc2Cl)nnn1-c1ccc2c(c1)OCCO2,0.0,-7.5,-0.9,18.4,32.4,132.3*
COc1cc(/C=C2\C(=O)N(c3cccc(C(=O)O)c3)N=C2C)ccc1OCc1ccccc1,0.5,18.8,4.7,10.9,52.3*,/
COc1ccc(NC(=O)N[C@@H]2CC[C@@H](CCNC(=O)Cc3ccncc3)O[C@H]2CO)cc1,-0.4,/,2.2,/,-5.4,/
COC(=O)C[C@@H]1C[C@@H]2c3cc(NC(=O)c4cccnc4)ccc3O[C@@H]2[C@@H](CO)O1,0.0,/,-0.4,/,-0.1,/
O=C1c2nc3cc(-c4ccco4)[nH]n3c(=O)c2CN1Cc1ccccc1,0.0,0.1,71.2*,-2.0,/,/
CC(C)[C@H]1C(=O)N[C@H](c2ccc3c(c2)OCO3)CC=CC[C@@H](C)Oc2ccccc2C(=O)N1C (mixture of isomers),0.5,/,/,/,/,/
CCNC(=O)C[C@H]1CC[C@H]2[C@H](COc3ccc(NC(=O)c4ccc(C(F)(F)F)cc4)cc3C(=O)N2C)O1,0.4,/,2.1,/,3.8,/
Clc1cccc(-c2cc3nc4c(c(NCc5ccco5)n3n2)CCCC4)c1,/,0.3,/,/,44.2*,53.5
Cc1cc(N2CCN(C)CC2)nc2ccc(NC(=S)NCCN3CCc4ccccc4C3)cc12,49.3*,10.6,-121.1,-1.8,-9.8,-77.3
Cc1noc(C)c1NC(=O)N(C)C[C@H]1OCCCC[C@H](C)Oc2ccc(NS(=O)(=O)c3cccs3)cc2C(=O)N([C@H](C)CO)C[C@@H]1C,-1.1,/,-1.8,/,2.0,/
COc1ccc(CNC(=O)C[C@@H]2C=C[C@@H](NS(=O)(=O)c3cccc(OC)c3)[C@H](CO)O2)cc1,-0.4,/,0.8,/,7.9,/
NN1C(=O)/C(=C\c2ccco2)SC1=S,0.1,-0.2,70.3*,1.5,/,/
S=C(Nc1ccccc1)c1nc2ccccc2s1,0.2,/,/,56.4*,/,30.8
NC(=O)C1CCN(c2nc(-c3ccccc3Br)cs2)CC1,0.0,/,/,38.4*,/,/
COc1ccc(C[C@@H]2CCn3nncc3COCCCNC2=O)cc1,0.2,/,/,/,/,/
COC(=O)c1ccc(NC(=O)C(=O)NCC2CCCO2)cc1 (stereo not drawn),0.0,-1.3,1.6,13.9,45.2*,14.3
O=C(/C=C/c1cccs1)c1ccc(NC(=O)c2cccc(Br)c2)cc1,/,-1.8,/,-1.5,5.6,33.2
CC(C)C/C=C1\CCc2c([nH]c3ccccc23)C1=O,0.3,-0.8,8.0,39.4*,52.1*,62.3
C[C@@H]1CN([C@@H](C)CO)C(=O)c2cc(NC(=O)CCN3CCOCC3)ccc2O[C@H]1CN(C)C(=O)Nc1cccc2ccccc12,0.0,/,-6.1,/,-5.4,/
COC(=O)C[C@@H]1CC[C@@H]2[C@H](COc3ccc(NS(=O)(=O)c4ccccc4Cl)cc3C(=O)N2C)O1,0.1,/,0.6,/,1.8,/
O=C(Nc1ccc(N2CCCCC2)c(Cl)c1)c1cccnc1,/,2.7,/,12.9,48.6*,69.4
COCC#Cc1ccc2c(c1)O[C@H](CN(C)C(=O)c1ccccc1)[C@@H](C)CN([C@@H](C)CO)S2(=O)=O,0.0,/,-2.3,/,-1.9,/
CCOc1cnc(-c2ccc(OC)cc2)o1,/,0.5,/,/,/,91.6*
O=C(Nc1ccc2c(c1)OCO2)c1noc2c1CCCCC2,/,1.3,/,/,/,3.5
CCCOC(=O)c1ccc(NC(=O)C(CC)CC)cc1,0.1,-4.9,/,/,50.9*,31.2
COc1ccc(C2CC(c3ccc4ccccc4c3)=NN2C(=O)CNC2CCCCC2)cc1 (stereo not drawn),0.1,-4.5,-4.5,-2.5,/,0.3
